Source: PubChem BioAssay
MrgX1 PAM – allosterically activates human MrgX1 receptor signaling | 310,000 tested, 0.63% active | B-score at 10 µM | Q96LB2 | AID 588675 | MrgX1-HEK293, Fluo-4 calcium flux, FDSS; hits give high values;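 active = plate-corrected calcium response at least 3 library SD above typical, normal starting fluorescence, not activating the receptor alone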;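 note: compound read alongside a low EC10 to EC30 dose of BAM8-22 agonist; peak minus trough fluorescence over baseline measured at the second addition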
Target sequence (Q96LB2 whole entry, looked up): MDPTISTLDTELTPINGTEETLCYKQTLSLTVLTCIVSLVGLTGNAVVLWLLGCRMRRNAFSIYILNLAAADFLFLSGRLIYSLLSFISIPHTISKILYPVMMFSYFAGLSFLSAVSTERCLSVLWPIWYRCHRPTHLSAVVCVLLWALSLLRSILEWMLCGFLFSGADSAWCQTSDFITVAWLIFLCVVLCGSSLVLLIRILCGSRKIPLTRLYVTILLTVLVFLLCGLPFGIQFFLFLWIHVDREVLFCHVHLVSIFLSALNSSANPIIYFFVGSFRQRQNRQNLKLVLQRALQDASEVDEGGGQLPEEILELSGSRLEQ
RGS4 block – human RGS4 inhibition; HEK293 M3R/RGS4 inducible, Fluo-4 calcium flux; hits give high values; triggered by carbachol at its EC20; B-score at 10 µM; 310,000 tested, 0.45% active;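 active = B-score, a plate-corrected calcium signal, over three deviations above library mean, with baseline fluorescence within five deviations of library mean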;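 note: RGS4 expression induced by doxycycline in cells with stable M3 receptor; B-score is computed from the integrated fluorescence ratio over baseline after carbachol; higher B-score means a larger calcium signal and so more RGS4 inhibition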
Target sequence (P49798 whole entry, looked up): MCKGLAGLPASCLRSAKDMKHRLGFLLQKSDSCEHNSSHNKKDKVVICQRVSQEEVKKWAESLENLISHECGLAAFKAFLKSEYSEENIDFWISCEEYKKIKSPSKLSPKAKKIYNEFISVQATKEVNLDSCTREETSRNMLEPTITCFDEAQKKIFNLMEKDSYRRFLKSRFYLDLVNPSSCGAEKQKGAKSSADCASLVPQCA
RGS4 act – RGS4 potentiation or activation; HEK293 M3R/inducible RGS4, carbachol calcium flux Fluo4; hits give low values; 310,000 tested, 0.92% active; B-score at 10 µM; AID 463111;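 active = B-score of the integrated calcium signal more than 4 SD below the library mean, with starting fluorescence not abnormally high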;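 note: negative B-score means reduced calcium response which marks RGS4 activation or potentiation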
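Material: Inducible-RGS4 HEK293 cells carrying M3 receptor; also added: carbachol at ECmax as muscarinic agonist stimulus; incubation: compound preincubation 20 min at room temperature before agonist; signal: Fluo4-AM (2 µM) calcium-flux fluorescence, kinetic read; measure: integrated calcium ratio converted to B score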
MrgX1 antag – antagonists of human MrgX1 receptor; Q96LB2; MRGX1-HEK293 calcium flux, Fluo-4, BAM8-22 antagonism; hits give low values; B-score at 10 µM; 310,000 tested, 1.3% active; AID 588676;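 active = calcium-response B-score plate-corrected more than 3 library SD below zero, starting fluorescence within 5 deviations, no agonist response on first addition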;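 note: peak minus trough fluorescence over baseline after final BAM8-22 challenge near maximal dose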
MrgX1 ag – activates human MrgX1 receptor signaling; 310,000 tested, 0.44% active; B-score at 10 µM; MrgX1-HEK293 cells, Fluo-4 calcium fluorescence, agonist mode; hits give high values; AID 588627;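 active = calcium response B-score plate-corrected fluorescence ratio at least 3 library SD, with starting fluorescence B-score inside 5 SD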
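times = overnight plating, then 30 min 37 °C plus 30 min room-temperature dye loading | assay system = stable human MrgX1 HEK293 cell line | input = fifteen thousand cells per well | signal = kinetic calcium dye fluorescence, Fluo-4 NW | dosing = compound delivered in addition one of three | read-out = B-scored fluorescence response ratio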
MrgX1 ag confirm – human MrgX1 agonism, re-confirmation screen; activation, % at 10 µM; MrgX1-HEK293, Fluo-4 calcium fluorescence, FDSS; 600 tested, 78% active; shares compounds with MrgX1 ag;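 active = calcium signal rise, corrected for plate position, at least 3 library SD high, with starting brightness within 5 such deviations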; note: reference of the scale not given here
HEK293 Ca flux – counter-screen for MrgX1 antagonists: effect in parental HEK293 cells; shares compounds with MrgX1 antag; Fluo-4 calcium fluorescence, FDSS; fluorescence ratio F(max-min)/F0 at 10 µM; 4,000 tested, 2% active; AID 624111;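 active = duplicate-averaged calcium fluorescence ratio at least three times the standard deviation of buffer wells, a nonspecific response in parental cells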
HEK293 Ca counter – MrgX1 allosteric activator counter-screen hit in parental HEK293 cells | shares compounds with MrgX1 antag | parental HEK293 calcium flux, Fluo-4 fluorescence ratio; hits give high values | fluorescence ratio F(max-min)/F0 at 10 µM | 4,000 tested, 0.4% active;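 active = calcium fluorescence ratio, averaged over duplicates, at least 3 SD of the buffer-well ratio, meaning a nonspecific response in receptor-free cells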;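 note: untransfected parental HEK293 lacking MrgX1 used as counterscreen for MrgX1 allosteric activators; fluorescence change taken during the second addition on a kinetic imager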
HEK293 Ca cntr2 – counter-screen for MrgX1 activators: effect in parental HEK293 cells | shares compounds with MrgX1 antag | Fluo-4 calcium fluorescence (FDSS); hits give high values | fluorescence ratio F(max-min)/F0 at 10 µM | 4,000 tested, 8.7% active | AID 624115;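 active = calcium fluorescence ratio at least three times the spread of buffer wells, meaning a non-specific response in parental cells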
* marks the source's active call; other numbers are inactive results; i = inactive; · = not tested or not shown. Sampled rows, rich in hits. Any-hit rate of the full collection: about 3.5%.

SMILES | MrgX1 PAM | RGS4 block | RGS4 act | MrgX1 antag | MrgX1 ag | MrgX1 ag confirm | HEK293 Ca flux | HEK293 Ca counter | HEK293 Ca cntr2
CCOC(=O)CC(=O)CSc1nc2ccc(C)cc2cc1C#N | i | · | · | i | 53.6* | 366.9%* | i | i | 75.3*
Cc1ccc(-c2cc3ccccc3nc2N)cc1 | i | i | i | i | 43.5* | 219.6%* | i | i | i
O=C(COc1ccc(Cl)cc1Cl)c1ccc[nH]1 | i | i | i | i | i | · | · | · | ·
Cc1cc(N2CCCCC2)n2ncc(-c3ccc(Cl)cc3)c2n1 | i | i | i | i | i | · | · | · | ·
CC(C)OC(=O)CSc1nnc(-c2ccc(C(C)(C)C)cc2)n1N | i | i | i | i | i | · | · | · | ·
CC(C)Cn1c(-c2ccncc2)n[nH]c1=S | i | i | i | i | i | · | · | · | ·
C=CCNc1ncnc2c1[nH]c1ccc(Cl)cc12 | i | i | i | i | 65.5* | 353.0%* | i | i | 59.1*
CCCCCOc1ccc(OC(=O)c2ccncc2)cc1 | i | i | i | i | i | · | · | · | ·
CN(C)CC(=O)N1c2ccccc2CCc2ccc(NC(=O)c3ccc(N)cc3)cc21 | i | i | i | i | i | · | · | · | ·
Nc1nc2ccccc2cc1-c1cccs1 | i | i | i | i | 44.9* | 196.3%* | i | i | i
c1ccc2c(c1)NC1(CCCC1)n1c-2nc2ccccc21 | i | i | i | i | 29.1* | 144.3%* | i | i | i
CCn1c(N)[n+](CC(=O)Nc2ccc(SC(F)F)cc2)c2ccccc21 | i | i | i | i | i | · | · | · | ·
CC(C)OC(=O)CSc1nnc(-c2ccncc2)n1N | i | i | i | i | 40.9* | i | i | i | i
Cc1cccc(C)c1NC(=O)C(=O)NCCc1c[nH]c2ccccc12 | i | i | i | i | 40.6* | i | i | 48.6* | i
COc1ccccc1NC(=O)c1ccccc1C(=O)Nc1ccccc1OC | i | i | i | i | i | · | · | · | ·
NC(=O)c1cc2cc([N+](=O)[O-])ccc2oc1=O | i | i | i | i | i | · | · | · | ·
CCCn1cc(CN2CCCC(C(=O)c3ccc4c(c3)OCO4)C2)c(C)n1 (stereo not drawn) | i | i | i | i | i | · | · | · | ·
CCOc1ccc(N=C2NC(=O)S/C2=C\c2ccc(N(C)C)cc2)cc1 | i | i | i | i | 26.9* | 261.4%* | 0.25* | i | 59.4*
O=C(Nc1nnc(-c2cccs2)o1)c1cccc(C(F)(F)F)c1 | i | i | i | i | 74.8* | 498.2%* | i | i | 96.3*
Cc1c(Br)c(O)c(Br)c2sc(=O)oc12 | i | · | · | i | 32.8* | 149.1%* | i | i | i
COC(=O)c1cc(=O)n(Cc2ccc(F)cc2)c(=Nc2ccccc2)s1 | i | i | i | i | i | · | · | · | ·
COc1ccc(C2NC(=S)NC(C)=C2C(=O)c2ccccc2)cc1OC (stereo not drawn) | i | i | i | i | i | · | · | · | ·
COc1ccc(/C=C/C(=O)OCC(=O)c2ccc3c(c2)NC(=O)CO3)c(OC)c1 | i | i | i | i | i | · | · | · | ·
CCOC(=O)C1=C(CN2CCC(C)CC2)NC(=O)NC1c1ccc(Cl)cc1 (stereo not drawn) | i | i | i | i | 39.3* | 195.0%* | i | i | i
